The list is not random: actives were taken first. Their share in the collection is about 1%.
GSIS activator – GLuc luminescence reporter in INS-1E cells, primary screen for activators of glucose-dependent secretion of insulin. INS-1E GLuc reporter insulin secretion, 2-3 h. activation, % at 16.6 µM. 370,000 tested, 0.61% active. AID 743287;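 active means lowest replicate activation of at least 40%, so every replicate reaches that level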;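 further: 0% = median of neutral control wells and 100% = median of IBMX positive control wells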
CaV13 FRET inh – Primary screen for inhibitors of IQ motif and Ca2+-dependent inactivation inhibitor domain binding in CACNA1D, Förster resonance energy transfer in living cells, …; AID 743397; HEK cells, CFP/YFP FRET ICDI-IQ, plate reader, 10 min; percent FRET-ratio fall versus neutral wells; inhibition, % at 12.3 µM; 340,000 tested, 0.098% active;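 active means mean replicate inhibition of at least 30% and at least 1% of replicates passing that level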;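 further: 0% = median of the neutral control wells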
FXN GAA850 act – activators of GAA850 frataxin (FXN) promoter; 360,000 tested, 0.56% active; AID 540364; HEK293 lucGAA850 FXN promoter luciferase reporter, 24 h; percent of 10 µM SAHA response; activation, % at 6 µM;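 active means activation above the average of all compounds screened plus 3 SD, cutoff fixed separately per campaign, cut at about 7.5% in these data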;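 further: 0% = DMSO wells and 100% = 10 µM SAHA wells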
Xi reactivation – activators of X-chromosome reactivation in mouse fibroblasts; XiGFP mouse fibroblasts, % GFP-positive cells imaging, 3 d; cells co-treated with 5-aza-dC sensitizer; scaled so ellipticine positive control = 100%; activation, % at 7.58 µM; 360,000 tested, 0.055% active; AID 743238;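 active means mean normalized replicate activation at least 10% and every replicate at or above 10%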;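 further: 0% = median of on-plate neutral control wells and 100% = ellipticine 6 µM median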
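Material: SV40-immortalized XiGFP fibroblast cells, line 68-5-11 | Buffer or medium: DMEM containing 5-aza-dC | Dosing: One concentration, pinned | Times: 3 d treatment, 15 min room-temperature fixation | Controls: Ellipticine 6 µM positive control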
GAA30 FXN cntr – GAA30 FXN promoter activation counter-screen | shares compounds with FXN GAA850 act | HEK293 lucGAA30 FXN promoter luciferase, 24 h; DMSO = 0%, 5 µM ipriflavone = 100% | activation, % at 6 µM | 1,900 tested, 66% active | AID 588350;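 active means mean activation above the mean of solvent-only control wells plus 3 SD, cut at about 22% in these data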;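 further: counterscreen of GAA850 promoter hits where activity marks nonselective or luminescence artifacts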
GAA850 confirm – GAA850 FXN promoter activation confirmation. HEK293 lucGAA850 FXN promoter luciferase reporter, 24 h; 100% = activation by SAHA. activation, % at 6 µM. 1,900 tested, 86% active. shares compounds with FXN GAA850 act. AID 588351;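 active means mean activation above a set limit taken from the primary screen, cut at about 8% in these data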;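 further: 0% = DMSO wells and 100% = 10 µM SAHA wells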
* hit, by the source's call; x = no result shown; ! = not confirmed by another sample.

SMILES	GSIS activator	CaV13 FRET inh	FXN GAA850 act	Xi reactivation	GAA30 FXN cntr	GAA850 confirm
CCCCCn1c(=NC(=O)c2ccco2)c(C(=O)OCC)cc2c(=O)n3ccccc3nc21	36	26	8.0*!	0	7	9.0*
COc1ccc2cc(CN(CCc3ccccc3)Cc3nnnn3Cc3ccco3)c(=O)[nH]c2c1	x	x	3	x	x	x
Cc1cc2nc(SCC(=O)Nc3ccccc3C(=O)O)[nH]c2cc1C	x	5	9.6*	0	62*	18*
O=C(Cn1c(=O)oc2cc(S(=O)(=O)N3CCCCCC3)ccc21)NC1CCCCCCC1	x	-6	16*	0	19	16*
O=C(Nc1ccccc1[N+](=O)[O-])C1=C(O)CCn2c1nc1ccccc12	x	-7	9.2*	x	11	16*
O=C(NCCc1ccc(Cl)cc1)C1CCC(CNc2c(N3CCCCC3)c(=O)c2=O)CC1 (configuration not stated)	-3	-6	16*	0	28*	5
CCOC(=O)c1ccccc1NC(=O)Nc1ccc(OC)c(OC)c1	x	-7	9.6*	x	17	10*
O=C(N/N=C/c1ccccc1)NC1CCCCC1	8	-8	8.6*	x	62*	20*
COc1cccc(N=Nc2ccc(O)c3ncccc23)c1	31	-7	9.6*	3	-107	-33
O=C(NCCc1ccccc1)C1CCC(CNc2c(N3CCCCC3)c(=O)c2=O)CC1 (configuration not stated)	7	-7	1	0	x	x
Cc1ccc(C(=O)NCCc2csc(-c3cccnc3)n2)cc1	19	-7	20*	0	76*	27*
Nc1c(Cl)ncnc1N/N=C/c1ccc(O)cc1	3	-16	7.8*	x	52*	14*
C/C=C/c1ccc([C@H]2[C@@H](CO)N(C(=O)CC)[C@@H]2CNC(=O)c2ccncc2)cc1	-1	x	x	0	x	x
COc1ccc(/C=N/n2c(-c3ccco3)nc3ccccc3c2=O)cc1	7	x	0	x	x	x
Cc1ccc(Nc2cc(C)nc(NCc3ccccc3)n2)cc1	-14	-4	13*	0	19	15*
O=[N+]([O-])c1ccc(Sc2cccc3cccnc23)c([N+](=O)[O-])c1	3	-7	22*	x	-96	-22
COc1cc2c(cc1OC)-c1nnc(-c3cccs3)n1C(C)(C)C2	19	-6	13*	0	8	8.2*
CN(c1ccc(C(=O)Nc2ccc3c(c2)OCO3)cc1)S(C)(=O)=O	38	-13	4	x	x	x
CC(C)NC(=O)N[C@@H]1CC[C@H](CCN)O[C@H]1CO	16	x	x	0	x	x
CCN(C(=O)c1ccco1)c1nc(-c2ccc(OC)cc2)cs1	11	-6	8.3*	0	110*	37*
CCCCCn1c(CN2CCN(c3cccc(Cl)c3)CC2)nc2c1c(=O)[nH]c(=O)n2C	-45	-4	8.5*	x	-19	2
NC(Cc1ccc(C(F)(F)F)cc1)c1csc(NC(=O)Nc2ccccc2Cc2ccccc2)n1 (configuration not stated)	10	-7	15*	0	20	15*
Cc1ccc(OCc2ccc([N+](=O)[O-])cc2)c([N+](=O)[O-])n1	14	-3	8.4*	0	117*	34*
COc1ccccc1-c1ccc2c(c1)C(C)(Cc1cccc(F)c1)C(=O)N2 (configuration not stated)	-5	-8	11*	1	17	12*
N#C[C@@H]1[C@H](c2ccccc2-c2cccc(F)c2)[C@@H](CO)N1C(=O)NC1CCCCC1	-19	x	x	0	x	x
SMILES	GSIS activator	CaV13 FRET inh	FXN GAA850 act	Xi reactivation	GAA30 FXN cntr	GAA850 confirm
COc1ccc(S(=O)(=O)Nc2ccc3c(c2)C(=O)N([C@@H](C)CO)C[C@H](C)[C@@H](CN(C)S(=O)(=O)c2c(C)noc2C)OCCCC[C@@H](C)O3)cc1	-13	x	x	0	x	x
Cc1ccc(S(=O)(=O)Nc2ccc3c(c2)C(=O)N([C@@H](C)CO)C[C@H](C)[C@H](CN(C)C(=O)c2ccncc2)OCCCC[C@@H](C)O3)cc1	8	x	x	0	x	x
O=C(C[C@H]1C[C@@H]2c3cc(NC(=O)c4ccc5c(c4)OCO5)ccc3O[C@@H]2[C@@H](CO)O1)NCc1ccc(Oc2ccccc2)cc1	-4	x	x	0	x	x
COc1ccccc1CN(Cc1cc2c(C)ccc(C)c2[nH]c1=O)Cc1nnnn1Cc1ccco1	18	-6	8.8*	x	-3	11*
O=C(O)c1ccc(N/N=C/C(Br)=C/c2ccccc2)cc1	-11	-4	10.0*	0	82*	36*
CCOc1ccc(NC(=O)CSC2=NCCN2)cc1	-10	-17	2	0	x	x
C[C@@H]1CN([C@@H](C)CO)C(=O)c2cc(NC(=O)c3ccncc3)ccc2O[C@@H](C)CCCCO[C@@H]1CN(C)S(=O)(=O)c1cccs1	-3	x	x	0	x	x
O=C(O)C[C@H]1C[C@@H]2c3cc(NC(=O)C4CCC4)ccc3O[C@@H]2[C@H](CO)O1	5	x	x	0	x	x
Cc1ccc(NCC(=O)N/N=C\C(Br)=C\c2ccccc2)cc1	12	-8	13*	x	15	11*
Cc1ccc(C(=O)C(C)N(C(=O)c2ccc(Cl)cc2Cl)N2C(=O)CCCC2=O)cc1 (configuration not stated)	-3	-3	0	1	x	x
CCN1CCN(c2nnc(-c3ccccc3)c3ccccc23)CC1	11	-19	1	0	x	x
CCOc1ccc(NC(=O)Cc2ccccc2)cc1	-13	-4	8.4*	1	82*	31*
O=C(C[C@@H]1CC[C@@H]2[C@H](COC[C@H](O)CN2Cc2cccc(C(F)(F)F)c2)O1)NCCc1ccccc1	-18	x	x	0	x	x
CCCN1[C@@H]2c3ccc(-c4ccncc4)c(=O)n3C[C@H]1[C@H](CO)[C@H]2C(=O)N1CCCCC1	-1	x	x	0	x	x
CC1(Cc2cccc(F)c2)C(=O)Nc2ccc(OC(F)(F)F)cc21 (configuration not stated)	-18	-4	3	0	x	x
Fc1ccc(/C=N/Nc2cc(N3CCOCC3)ncn2)cc1	6	-5	3	0	x	x
O=C(C[C@H]1C=C[C@@H](NC(=O)c2ccccn2)[C@@H](CO)O1)NCc1cc(F)cc(F)c1	4	x	x	0	x	x
C=CCSc1nc(N)c(C#N)c(-c2ccccc2)c1C#N	x	-5	11*	x	18	17*
Cc1cc(NC(=O)CCCS(=O)(=O)c2nc(-c3cccs3)cc(C(F)(F)F)n2)no1	1	-5	9.6*	x	-45	-1
O=[N+]([O-])c1ccc(Sc2ccncn2)c([N+](=O)[O-])c1	84*	-6	71*	2	-20	97*
COc1ccc(NC(=O)Nc2ccc3c(c2)C(=O)N([C@H](C)CO)C[C@@H](C)[C@H](CN(C)S(=O)(=O)c2cn(C)cn2)O3)cc1	-2	x	x	0	x	x
CCOC(=O)c1c(CN2CCN(CCO)CC2)n(C)c2cc(Br)c(OC)cc12	3	-5	8.2*	x	23*	18*

Screening data (PubChem BioAssay)
